In ChEMBL document CHEMBL1145466, “Effects of carbapenem exposure on the risk for digestive tract carriage of intensive care unit-endemic carbapenem-resistant Pseudomonas aeruginosa strains in critically ill patients” (2007) one finds MIC and Activity data, which are given here for nine compounds.

The MIC is the smallest concentration in the dilution series that meets the test's criterion for growth inhibition.

Experiment [1] has as its system Pseudomonas aeruginosa. In words: Antimicrobial activity against carbapenem-resistant Pseudomonas aeruginosa isolate. The experiment is classed as functional. In outline:
(§1)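 P. aeruginosa isolates came from rectal and oropharyngeal swabs of ICU patients, plated on MacConkey agar and incubated at 37°C for 48 h. Gram-negative, oxidase-positive bacilli were identified by conventional biochemical tests. Intermediate isolates were scored as resistant. Clonality was checked by PFGE (6 V/cm, 14°C, 23 h, 5–25 s pulses), read by Tenover criteria.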

The test system of experiment [2] is Pseudomonas aeruginosa. Description: Antimicrobial activity against carbapenem-resistant Pseudomonas aeruginosa assessed as percent resistant isolates. The class given is functional. The essentials: as §1

Molecules are shown by their SMILES.

`NC[C@H]1O[C@H](O[C@H]2[C@H](O)[C@@H](O[C@H]3O[C@H](CO)[C@@H](O)[C@H](N)[C@H]3O)[C@H](N)C[C@@H]2N)[C@H](N)C[C@@H]1O` [TOBRAMYCIN] had an MIC in the experiment with Pseudomonas aeruginosa [1] of over 4 µg/mL. The Activity in the experiment with Pseudomonas aeruginosa [2] is recorded as 55%.

`CCN1CCN(C(=O)N[C@@H](C(=O)N[C@@H]2C(=O)N3[C@@H]2SC(C)(C)[C@@H]3C(=O)O)c2ccccc2)C(=O)C1=O` [PIPERACILLIN] registered a minimal inhibitory concentration (MIC) against Pseudomonas aeruginosa [1] of over 64 µg/mL. Besides, the Activity with Pseudomonas aeruginosa [2] is 21%.

Compound `C[C@@H](O)[C@H]1C(=O)N2C(C(=O)O)=C(S[C@@H]3CN[C@H](C(=O)N(C)C)C3)[C@H](C)[C@H]12` [MEROPENEM] had a minimal inhibitory concentration (MIC) against Pseudomonas aeruginosa [1] of at least 8 µg/mL. For the same compound, in the experiment on Pseudomonas aeruginosa [2], the Activity stood at 59.5%.

Compound `CC(O)[C@H]1C(=O)N2C(C(=O)O)=C(SCCNC=N)C[C@H]12` (single isomer, unassigned) [IMIPENEM ANHYDROUS] returned an MIC against Pseudomonas aeruginosa [1] of at least 8 µg/mL. Further, the Activity in the experiment on Pseudomonas aeruginosa [2] came to 100%.

In the experiment with Pseudomonas aeruginosa [1], `O=C(O)c1cn(C2CC2)c2cc(N3CCNCC3)c(F)cc2c1=O` [CIPROFLOXACIN] returned an MIC of at least 2 µg/mL. For the same compound, in the experiment on Pseudomonas aeruginosa [2], the Activity stood at 59.5%.

`C[C@H]1[C@H](NC(=O)/C(=N\OC(C)(C)C(=O)O)c2csc(N)n2)C(=O)N1S(=O)(=O)O` [AZTREONAM] came in with an MIC with Pseudomonas aeruginosa [1] of over 8 µg/mL. For the same compound, the Activity in the experiment on Pseudomonas aeruginosa [2] is listed as 33%.

In the experiment on Pseudomonas aeruginosa [1], `CC(C)(O/N=C(\C(=O)N[C@@H]1C(=O)N2C(C(=O)[O-])=C(C[n+]3ccccc3)CS[C@H]12)c1csc(N)n1)C(=O)O` [CEFTAZIDIME] gave an MIC of over 8 µg/mL. The Activity with Pseudomonas aeruginosa [2] is on record as 28.5%.

In turn, `NCC[C@H](O)C(=O)N[C@@H]1C[C@H](N)[C@@H](O[C@H]2O[C@H](CN)[C@@H](O)[C@H](O)[C@H]2O)[C@H](O)[C@H]1O[C@H]1O[C@H](CO)[C@@H](O)[C@H](N)[C@H]1O` [AMIKACIN] showed an MIC with Pseudomonas aeruginosa [1] of over 16 µg/mL. Moreover, the Activity in the experiment on Pseudomonas aeruginosa [2] is on record as 19%.

As for `CC1(C)S[C@@H]2[C@H](NC(=O)[C@H](C(=O)O)c3ccsc3)C(=O)N2[C@H]1C(=O)O` [TICARCILLIN], the MIC against Pseudomonas aeruginosa [1] was over 64 µg/mL. For the same compound, the Activity in the experiment on Pseudomonas aeruginosa [2] is given as 28.5%.
